# Test results taken from ChEMBL document CHEMBL1806428, “Design and synthesis of spiro derivatives of parthenin as novel anti-cancer agents” (Eur J Med Chem, 2011).
# Activity calls are given as the source filed them. The rule behind the calls is not given here.
# Experiments:
# [1] = Antitumor activity against mouse Ehrlich Ascites tumor xenografted in Swiss albino mouse assessed as decrease in tumor weight at 25 mg/kg, ip administered for 9 days (reference value: 1708+/-51.07 mg); type: functional; details: route intraperitoneal
# [2] = Antitumor activity against mouse Ehrlich Ascites tumor xenografted in Swiss albino mouse assessed as tumor growth inhibition at 100 mg/kg, ip administered for 9 days measured on day 13; type: functional; details: route intraperitoneal, read-out: GI
# [3] = system: Mus musculus; experiment: Toxicity in ip dosed Swiss albino mouse transplanted with mouse EAC cells assessed as mortality administered for 9 days; type: organism-based, Ehrlich; details: in vivo, 216 h
# Summary of the method: (§1)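 EAC ascites model: mice of the same sex, 20 ± 3 g, injected intraperitoneally with 1 × 10^7 cells from a donor bearing 8–10 day old ascites tumor (day 0). Randomised the next day, 7 per test group and 10 controls. Doses were suspended in 1% gum acacia and given i.p. for nine consecutive days; controls received saline 0.2 mL i.p. On day 12, ascitic fluid volume and tumor cell count were measured, and % inhibition was calculated from cell number versus control.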
# [4] = system: SW-620; experiment: Cell cycle arrest in human SW620 cells assessed as increase in sub-G1 DNA content at 50 uM after 24 hrs using propidium iodide staining by flow cytometry (reference value: 3.45%); type: functional
# [5] = system: SW-620; experiment: Cell cycle arrest in human SW620 cells assessed as increase in sub-G1 DNA content at 10 uM after 24 hrs using propidium iodide staining by flow cytometry (reference value: 3.45%); type: functional
# [6] = system: SW-620; experiment: Cytotoxicity against human SW620 cells assessed as cell growth after 48 hrs by sulforhodamine B assay; type: functional, cell-based; details: Homo sapiens, SW-620, 48 h
# Summary of the method: (§2)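 Log-phase cells seeded at 10^4/well and allowed to attach for 24 h at 37 °C, 5% CO2. Exposed for 48 h to 0.1–100 (1:10 serial dilutions), four replicate wells per condition. Fixed with cold 50% TCA for 1 h at 4 °C, stained with sulforhodamine B, dye dissolved in Tris, OD read at 540 nm. Blank-subtracted growth expressed relative to untreated cells (100%); IC50 reported.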
# [7] = Partition coefficient, log P of the compound; type: physicochemical; details: octanol/water
# [8] = Antitumor activity against mouse Ehrlich Ascites tumor xenografted in Swiss albino mouse assessed as decrease in tumor weight at 50 mg/kg, ip administered for 9 days (reference value: 1708+/-51.07 mg); type: functional; details: route intraperitoneal
# [9] = system: PC-3; experiment: Cytotoxicity against human PC3 cells assessed as cell growth after 48 hrs by sulforhodamine B assay; type: functional, cell-based; details: Homo sapiens, PC-3, 48 h; summary of the method: as §2
# [10] = system: Ehrlich; experiment: Antitumor activity against mouse EAC cells transplanted in Swiss albino mouse assessed as decrease in tumor cells in ascetic fluid at 10 mg/kg, ip administered for 9 days (reference value: 4.57+/-0.39 mL); type: functional, organism-based; parameters: dose 10 mg/kg; summary of the method: as §1
# [11] = Antitumor activity against mouse Ehrlich Ascites tumor xenografted in Swiss albino mouse assessed as decrease in tumor weight at 100 mg/kg, ip administered for 9 days (reference value: 1708+/-51.07 mg); type: functional; details: route intraperitoneal
# [12] = Antitumor activity against mouse EAC cells transplanted in Swiss albino mouse assessed as tumor growth inhibition at 25 mg/kg, ip administered for 9 days (reference value: 4.57+/-0.39 mL); type: functional; details: Ehrlich, 216 h, route intraperitoneal, read-out: GI
# [13] = Antitumor activity against mouse EAC cells transplanted in Swiss albino mouse assessed as decrease in astic fluid volume at 50 mg/kg, ip administered for 9 days (reference value: 4.57+/-0.39 mL); type: functional, Ehrlich; details: route intraperitoneal
# [14] = system: SW-620; experiment: Cell cycle arrest in human SW620 cells assessed as increase in sub-G1 DNA content at 1 uM after 24 hrs using propidium iodide staining by flow cytometry (reference value: 3.45%); type: functional
# [15] = Antitumor activity against mouse Ehrlich Ascites tumor xenografted in Swiss albino mouse assessed as tumor growth inhibition at 50 mg/kg, ip administered for 9 days measured on day 13; type: functional; details: route intraperitoneal, read-out: GI
# [16] = Antitumor activity against mouse EAC cells transplanted in Swiss albino mouse assessed as tumor growth inhibition at 10 mg/kg, ip administered for 9 days (reference value: 4.57+/-0.39 mL); type: functional; details: Ehrlich, 216 h, route intraperitoneal, read-out: GI; summary of the method: as §1
# [17] = Antitumor activity against mouse EAC cells transplanted in Swiss albino mouse assessed as decrease in astic fluid volume at 100 mg/kg, ip administered for 9 days (reference value: 4.57+/-0.39 mL); type: functional, Ehrlich; details: route intraperitoneal
# [18] = system: Ehrlich; experiment: Antitumor activity against mouse EAC cells transplanted in Swiss albino mouse assessed as decrease in tumor cells in ascetic fluid at 25 mg/kg, ip administered for 9 days (reference value: 4.57+/-0.39 mL); type: functional, organism-based; parameters: dose 25 mg/kg
# [19] = molecular target: Transcription factor p65 (Homo sapiens) (UniProt Q04206); experiment: Inhibition of NF-kappaB p65 subunit transcriptional activity in human SW620 cells at 5 uM by Western blot analysis; type: cell-based; details: SW-620
# Chain of Transcription factor p65 (Homo sapiens) (Q04206 whole entry): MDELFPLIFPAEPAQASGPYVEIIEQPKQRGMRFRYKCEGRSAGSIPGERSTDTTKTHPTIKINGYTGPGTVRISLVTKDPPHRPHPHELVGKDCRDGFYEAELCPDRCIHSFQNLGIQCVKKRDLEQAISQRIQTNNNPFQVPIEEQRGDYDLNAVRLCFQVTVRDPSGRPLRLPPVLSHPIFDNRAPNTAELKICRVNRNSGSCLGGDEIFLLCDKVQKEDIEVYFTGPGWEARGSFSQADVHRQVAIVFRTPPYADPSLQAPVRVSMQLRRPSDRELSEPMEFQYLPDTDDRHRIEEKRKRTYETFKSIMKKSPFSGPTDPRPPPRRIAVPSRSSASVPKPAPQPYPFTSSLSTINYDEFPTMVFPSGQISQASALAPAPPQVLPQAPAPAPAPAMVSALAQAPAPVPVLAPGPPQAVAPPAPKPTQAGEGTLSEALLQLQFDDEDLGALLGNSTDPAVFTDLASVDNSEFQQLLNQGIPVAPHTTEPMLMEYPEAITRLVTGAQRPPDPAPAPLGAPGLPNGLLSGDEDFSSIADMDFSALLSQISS
# Summary of the method: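 SW-620 cells (5 × 10^6) exposed to 5 for the indicated times. Washed in ice-cold PBS, lysed in Hepes pH 7.9 buffer with KCl, EDTA, EGTA, DTT, PMSF, NaF, vanadate and protease inhibitors, then NP-40 0.5%. Cytosol taken after 8000 × g. Nuclear fraction extracted with 20% glycerol and 0.4 M KCl on ice for 30 min, spun at 13,000 × g. NF-κB assessed by western blot.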
# [20] = system: Mus musculus; experiment: Antitumor activity against mouse Ehrlich Ascites tumor xenografted in ip dosed Swiss albino mouse assessed as tumor growth administered for 9 days; type: functional, organism-based
# [21] = Antitumor activity against mouse Ehrlich Ascites tumor xenografted in Swiss albino mouse assessed as tumor growth inhibition at 10 mg/kg, ip administered for 9 days measured on day 13; type: functional; details: route intraperitoneal, read-out: GI
# [22] = system: SW-620; experiment: Induction of apoptosis in human SW620 cells assessed as DNA fragmentation at 50 uM after 24 hrs by gel electrophoresis; type: functional, cell-based
# Summary of the method: (§3)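 SW-620 cells (2 × 10^6 per 60 mm plate) treated for 24 h at 10, 50 or 100. Pellets lysed in 10 mM EDTA, 50 mM Tris pH 8.0, 0.5% SDS and proteinase K 0.5 mg/mL at 50 °C for 1 h. DNA heated briefly to 70 °C and run on 1.5% agarose at 50 V for 2–3 h. Untreated cells served as control; camptothecin as positive control.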
# [23] = system: Mus musculus; experiment: Toxicity in Swiss albino mouse transplanted with EAC cells assessed as mortality at 200 mg/kg, ip administered for 9 days measured on day 3rd; type: organism-based, Ehrlich; parameters: dose 200 mg/kg, route intraperitoneal; details: in vivo, 216 h; summary of the method: as §1
# [24] = Antitumor activity against mouse Ehrlich Ascites tumor xenografted in Swiss albino mouse assessed as tumor growth inhibition at 25 mg/kg, ip administered for 9 days measured on day 13; type: functional; details: route intraperitoneal, read-out: GI
# [25] = system: Mus musculus; experiment: Toxicity in Swiss albino mouse model of Ehrlich Ascites tumor assessed as mortality at 200 mg/kg, ip administered for 9 days measured on third day; type: organism-based; parameters: dose 200 mg/kg, route intraperitoneal; details: in vivo, 216 h
# [26] = system: Ehrlich; experiment: Antitumor activity against mouse EAC cells transplanted in Swiss albino mouse assessed as decrease in tumor cells in ascetic fluid at 100 mg/kg, ip administered for 9 days (reference value: 4.57+/-0.39 mL); type: functional, organism-based; parameters: dose 100 mg/kg
# [27] = Antitumor activity against mouse EAC cells transplanted in Swiss albino mouse assessed as decrease in astic fluid volume at 10 mg/kg, ip administered for 9 days (reference value: 4.57+/-0.39 mL); type: functional, Ehrlich; details: route intraperitoneal; summary of the method: as §1
# [28] = Antitumor activity against mouse EAC cells transplanted in Swiss albino mouse assessed as tumor growth inhibition at 50 mg/kg, ip administered for 9 days (reference value: 4.57+/-0.39 mL); type: functional; details: Ehrlich, 216 h, route intraperitoneal, read-out: GI
# [29] = system: SW-620; experiment: Cell cycle arrest in human SW620 cells assessed as increase in sub-G1 DNA content at 5 uM after 24 hrs using propidium iodide staining by flow cytometry (reference value: 3.45%); type: functional
# [30] = system: Ehrlich; experiment: Antitumor activity against mouse EAC cells transplanted in ip dosed Swiss albino mouse assessed as tumor growth inhibition administered for 9 days; type: functional, organism-based; summary of the method: as §1
# [31] = system: SW-620; experiment: Induction of apoptosis in human SW620 cells assessed as blockage of G1-phase at 50 uM after 24 hrs using propidium iodide staining by flow cytometry; type: functional, cell-based
# [32] = Antitumor activity against mouse EAC cells transplanted in Swiss albino mouse assessed as decrease in astic fluid volume at 25 mg/kg, ip administered for 9 days (reference value: 4.57+/-0.39 mL); type: functional, Ehrlich; details: route intraperitoneal
# [33] = system: SW-620; experiment: Induction of apoptosis in human SW620 cells assessed as DNA fragmentation at 100 uM after 24 hrs by gel electrophoresis; type: functional, cell-based; summary of the method: as §3
# [34] = Antitumor activity against mouse Ehrlich Ascites tumor xenografted in Swiss albino mouse assessed as decrease in tumor weight at 10 mg/kg, ip administered for 9 days (reference value: 1708+/-51.07 mg); type: functional; details: route intraperitoneal
# [35] = Antitumor activity against mouse EAC cells transplanted in Swiss albino mouse assessed as tumor growth inhibition at 100 mg/kg, ip administered for 9 days (reference value: 4.57+/-0.39 mL); type: functional; details: Ehrlich, 216 h, route intraperitoneal, read-out: GI
# [36] = system: DU-145; experiment: Cytotoxicity against human DU145 cells assessed as cell growth after 48 hrs by sulforhodamine B assay; type: functional, cell-based; details: Homo sapiens, DU-145, 48 h; summary of the method: as §2
# [37] = system: Ehrlich; experiment: Antitumor activity against mouse EAC cells transplanted in Swiss albino mouse assessed as decrease in tumor cells in ascetic fluid at 50 mg/kg, ip administered for 9 days (reference value: 4.57+/-0.39 mL); type: functional, organism-based; parameters: dose 50 mg/kg
# [38] = system: Mus musculus; experiment: Toxicity in Swiss albino mouse model of Ehrlich Ascites tumor assessed as mortality at 50 mg/kg, ip administered for 9 days measured on second day; type: organism-based; parameters: dose 50 mg/kg, route intraperitoneal; details: in vivo, 216 h
# [39] = system: Mus musculus; experiment: Toxicity in Swiss albino mouse transplanted with mouse EAC cells assessed as mortality at 25 mg/kg, ip administered for 9 days measured on day 2nd; type: organism-based, Ehrlich; parameters: dose 25 mg/kg, route intraperitoneal; details: in vivo, 216 h; summary of the method: as §1
# [40] = system: Mus musculus; experiment: Toxicity in Swiss albino mouse transplanted with EAC cells assessed as mortality at 25 mg/kg, ip administered for 9 days measured on day 4th; type: organism-based, Ehrlich; parameters: dose 25 mg/kg, route intraperitoneal; details: in vivo, 216 h; summary of the method: as §1
# [41] = system: Mus musculus; experiment: Toxicity in Swiss albino mouse transplanted with mouse EAC cells assessed as mortality at 50 mg/kg, ip administered for 9 days measured on day 3rd; type: organism-based, Ehrlich; parameters: dose 50 mg/kg, route intraperitoneal; details: in vivo, 216 h; summary of the method: as §1
# [42] = system: Mus musculus; experiment: Toxicity in Swiss albino mouse model of Ehrlich Ascites tumor assessed as mortality at 25 mg/kg, ip administered for 9 days measured on fourth day; type: organism-based; parameters: dose 25 mg/kg, route intraperitoneal; details: in vivo, 216 h
# [43] = system: Mus musculus; experiment: Toxicity in Swiss albino mouse transplanted with EAC cells assessed as mortality at 50 mg/kg, ip administered for 9 days measured on day 2nd; type: organism-based, Ehrlich; parameters: dose 50 mg/kg, route intraperitoneal; details: in vivo, 216 h; summary of the method: as §1
structure (smiles),measurement,setting,value
C[C@H]1CC[C@@H]2[C@@H](OC(=O)[C@]23CC(c2c4ccccc4cc4ccccc24)=NO3)[C@]2(C)C(=O)C=C[C@@]12O,Activity,[1],1445.71 mg
same,inhibition in vivo at 100 mg/kg,[2],35.1%
same,Activity,[3],Toxic
same,Activity,[4],55%
same,Activity,[5],33.2%
same,IC50,[6],4.3 µM
same,logP,[7],3.71
same,Activity,[8],1332.14 mg
same,IC50,[9],4.9 µM
same,Activity,[10],Active
same,Activity,[11],1108.57 mg
same,inhibition in vivo at 25 mg/kg,[12],19.2%
same,Activity,[13],2.85 mL
same,Activity,[14],6.58%
same,inhibition in vivo at 50 mg/kg,[15],22%
same,inhibition in vivo at 10 mg/kg,[16],7.74%
same,Activity,[17],2.07 mL
same,Activity,[18],Active
same,inhibition,[19],Active
same,growth inhibition (GI),[20],Dose-dependent effect
same,inhibition in vivo at 10 mg/kg,[21],9.44%
same,Activity,[22],Active
same,Activity,[23],Toxic
same,inhibition in vivo at 25 mg/kg,[24],15.4%
same,Activity,[25],Toxic
same,Activity,[26],Active
same,Activity,[27],4.07 mL
same,inhibition in vivo at 50 mg/kg,[28],27.2%
same,Activity,[29],33.09%
same,growth inhibition (GI),[30],Dose-dependent effect
same,Activity,[31],Active
same,Activity,[32],3.62 mL
same,Activity,[33],Active
same,Activity,[34],1547.14 mg
same,inhibition in vivo at 100 mg/kg,[35],60.5%
same,IC50,[36],4.6 µM
same,Activity,[37],Active
C=C1C(=O)O[C@@H]2[C@H]1CC[C@H](C)[C@]1(O)C=CC(=O)[C@@]21C [PARTHENIN],Activity,[38],Toxic
same,Activity,[39],Toxic
same,Activity,[3],Toxic
same,IC50,[6],38.7 µM
same,IC50,[9],40.3 µM
same,Activity,[10],Active
same,Activity,[40],Toxic
same,inhibition in vivo at 10 mg/kg,[16],12%
same,Activity,[41],Toxic
same,inhibition in vivo at 10 mg/kg,[21],9.69%
same,Activity,[27],3.92 mL
same,growth inhibition (GI),[30],Dose-dependent effect
same,Activity,[34],1542.86 mg
same,Activity,[42],Toxic
same,IC50,[36],31.1 µM
same,Activity,[43],Toxic
